From ChEMBL document CHEMBL4513216, “Probing the Open Global Health Chemical Diversity Library for Multistage-Active Starting Points for Next-Generation Antimalarials” (ACS Infect Dis, 2020) come the findings set out here.

This data set in a line: Toxicity liver stage against HepG2, at 10uM. Also on record: test concentration 10 uM, cell line HepG2-A16-CD81EGFP. Conditions: human, HepG2-A16-CD81EGFP cells; read-out: INHIBITION
Format: cell-based. The method in brief: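 Uninfected HepG2-A16-CD81EGFP cells, 3 × 10^3 per well, 1536-well, plated on prespotted compound at 10 μM final, parasite-free screening media added to match infected plates; puromycin 10 μM positive, DMSO 0.5% negative; run in parallel with 48 h PbLuc assay at 37 °C, 5% CO2; viability by CellTiter-Glo luminescence, normalized to controls.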
As for `Cc1ccsc1C(=O)NC1CCS(=O)(=O)c2ccccc21` (stereo not given), the cytotoxicity at 10 µM is 2.93%.
As for `CN1CC=C(c2noc(CCC(=O)N3CCCC3)n2)CC1`, the figure is 4.87%; as for `COc1ccc(NC(=O)N2CCCC2c2ccco2)c(OC)c1` (stereo not given), 10.8%.
`CCOC(=O)c1nc(COc2c(C)occc2=O)no1`: the cytotoxicity at 10 µM was 3.79%.
On to `N#Cc1ccccc1NC(=O)C1CN(C(=O)c2ccc3c(c2)OCO3)C1`, for which the cytotoxicity at 10 µM was -8.64%.
The figure for `Cc1nc(NC2CCCC2)c2c(n1)c(C)nn2C` is 14.1%.
`CCn1nc(C)c(CNC(=O)c2nnc3ccc(OC)cc3n2)c1C`: the cytotoxicity at 10 µM worked out at 6.58%.
On to `Cc1nn(C)c2cnn(CCCNS(=O)(=O)Cc3ccccc3)c12`, for which the cytotoxicity at 10 µM came to 0.999%.
Take `CC(=O)N1CCC(c2cncc(N3CCOCC3)n2)CC1`: the cytotoxicity at 10 µM was found to be 3.66%.
The figure for `O=C1CCC[C@]2(CN(S(=O)(=O)N3CCOCC3)C[C@H]2c2cccnc2)N1` is -0.701%; for `CC(=O)N1CCC(c2cncc(Oc3ccccc3)n2)CC1` it is 6.05%; for `NCCn1nc(C2CCN(C(=O)CC3CCCCC3)C2)c2nccnc21` (stereo not given) it is -0.645%.
The figure for `CCc1nnsc1C(=O)NCc1nnc2n1CCCCC2` is 0.136%; for `Cc1nc2n(n1)CC(Nc1ncnc3c1CCC3)CC2` (stereo not given) it is -44.1%.
Regarding `CC(C#N)CN(C)Cc1c(Cl)ccc2cccnc12` (stereo not given), the cytotoxicity at 10 µM is -39%.
The figure for `CC(C)n1nnnc1-c1ccc(NC(=O)CC(F)(F)F)cc1F` is 6.62%.
As for `O=C(CCCc1nc2ccccc2[nH]1)N1CCCC1c1ccccn1` (stereo not given), the figure is 0.219%.
Regarding `COc1cc(C(C)=O)ccc1OCC(=O)c1cccn1C`, the cytotoxicity at 10 µM was 13.6%.
Turning to `CC(C)COCCNC1CCN(c2ccccn2)CC1`, the cytotoxicity at 10 µM is -2.12%.
The figure for `O=C(CNc1cc(-n2cnnn2)ccc1F)Nc1ccccc1Cl` is 11.7%; for `O=C(NCCCN1CCOCC1)c1ccc(-c2ccccc2)[nH]c1=O` it is -2.48%; for `COc1c(CNCc2ccc(CN3CCOCC3)cc2)c(C)nn1C` it is -11.8%.
As for `CN(C)C(=O)C1CCN(c2cncc(-n3cccn3)n2)CC1`, the figure is -10.9%; as for `CN(CC(=O)Nc1ccncc1)CC1CCCN1c1cccnn1` (stereo not given), -2.01%.
As for `CCN(CC1CN(Cc2nccn2CC)CCO1)c1cccnn1` (stereo not given), the figure is -0.31%; as for `COc1ccccc1OCC(=O)Nc1ncccc1C`, 0.464%.
Consider `CCc1noc(C(C)N(C)CC(=O)Nc2cccc(C)c2C)n1` (stereo not given), for which the cytotoxicity at 10 µM came to 6.35%.
Consider `Cc1ccc(S(=O)(=O)NCCCN2CCC(O)CC2)c(F)c1`, for which the cytotoxicity at 10 µM was 4.24%.
The figure for `CC(C)NC(=O)CNC(=O)OC(C)(C)C` is 9.39%.
As for `CCN(C(=O)c1cc(C)nc2ccccc12)C1CC(=O)NC1=O` (stereo not given), the figure is 3.04%; as for `CNC(=O)NC(=O)CCSc1ccccc1Cl`, -5.13%.
Regarding `Cc1nnc(N2CCNCC2)c(C(N)=O)c1C`, the cytotoxicity at 10 µM was determined as 3.52%.
As for `CCOc1cccc(NC(=O)Cc2cccc(O)c2)n1`, the figure is -0.116%.
The figure for `CC(NC(=O)Nc1ccc(-n2cncn2)cc1)C(=O)NC(C)(C)C` (stereo not given) is 3.92%.
As for `CC(C(=O)N1CCCCC1)N1CCN(c2nccs2)CC1` (stereo not given), the figure is 22.1%.
As to `CCC(C)NS(=O)(=O)Cc1cccc(NC(=O)c2ccc[nH]2)c1` (stereo not given), the cytotoxicity at 10 µM worked out at 15.5%.
`CC(c1ccc(F)c(F)c1)N(C)CCS(=O)(=O)CCC(N)=O` (stereo not given): the cytotoxicity at 10 µM was -52.2%.
The figure for `CC(C)C1CN(C(=O)c2ccc(N3CCCC3)nc2)CCS1` (stereo not given) is -4.81%; for `CC(C)CCC(=O)N1C[C@H]2CCN[C@H]2C1` it is 2.82%.
In the case of `Cc1cc(C(=O)N2CCn3cc(CN(C)C)nc3C2)no1`, the cytotoxicity at 10 µM was -80.5%.
The figure for `CC1=N[C@@]2(CC[C@@H]3CN(S(=O)(=O)C4CC4)C[C@@H]32)C(=O)N1CC(C)C` is -76.8%; for `O=C1CC(c2ccncc2)C2(CCN(C(=O)c3ccnnc3)CC2)N1` (stereo not given) it is -80.4%.
With `Cc1noc([C@@H]2CCO[C@@H]3CCN(Cc4nccs4)C[C@@H]32)n1`, the cytotoxicity at 10 µM was -75.8%.
Turning to `COCC(=O)N1CC[C@@H](N2CCN(C)CC2)[C@@H]1Cc1ccccc1`, the cytotoxicity at 10 µM was -66.1%.
As to `Cn1cccc1C(=O)N1C[C@@H](OCc2cccnc2)[C@H]2OCCC[C@H]21`, the cytotoxicity at 10 µM came to 7.06%.
As for `Cn1cccc1C(=O)N1CC[C@H]2C[C@@H](c3ccncn3)O[C@@H]2C1`, the figure is 0.77%; as for `Fc1cnc(N2CCOCC3(CCCN(c4nncs4)C3)C2)nc1` (stereo not given), 2.01%.
The figure for `Cc1ccc(C(=O)N2C[C@@H](OCC3CCOCC3)[C@H]3OCCC[C@H]32)o1` is -3.55%.
As for `O=C(c1ccc2nccnc2c1)N1CCN(CCO)[C@@H]2CS(=O)(=O)C[C@@H]21`, the figure is -10.4%.
Turning to `O=C(Cc1ccc(O)c(F)c1)N1CCC2(CCNCC2)CC1`, the cytotoxicity at 10 µM was -7.43%.
The figure for `Cc1nc(N(C)C)nc(N(C)CCc2ccncc2)c1C` is 1.37%; for `C[C@@H]1CN(CCC(=O)NCc2ccccc2Cl)CC[C@@]1(O)C1CCC1` it is -3.21%.
For `CC(C)(C)NC(=O)[C@@H]1Cc2ccccc2CN1Cc1cccs1`, the cytotoxicity at 10 µM was -2.14%.
As for `COc1ccc(C(O)C(=O)N2CCC(c3nccn3C(C)C)CC2)cc1` (stereo not given), the figure is -0.355%; as for `CC(C)c1nc(CN(C)C(=O)c2ccccc2C2CCNC2)cs1` (stereo not given), 4.46%.
Turning to `Cc1n[nH]c(C)c1CCc1ccc(S(C)(=O)=O)cc1`, the cytotoxicity at 10 µM was 6.29%.
As for `C=C(C)COc1ccccc1C(=O)NCCc1cc(O)nc(C)n1`, the figure is -0.355%; as for `CN1CC2(CCN(C(=O)Cc3ccc(O)c(F)c3)CC2)CC1=O`, 1.87%; as for `O=C(O)C1c2nc[nH]c2CCN1CC(c1ccccc1)c1ccccc1` (stereo not given), -7.97%.
As for `O=C(c1ccc(S(=O)(=O)NCc2ccon2)cc1)N1CCNCC1`, the figure is 2.59%; as for `CCn1c(CC2CCN(S(=O)(=O)c3cccs3)CC2)nn(C)c1=O`, 3.63%; as for `CN(C)C(=O)c1noc2c1CN(C(=O)CCCN1CCCCC1)CC2`, -10.5%.
With `CCC(O)c1nc2c([nH]1)CC(C)(C)CNC2=O` (stereo not given), the cytotoxicity at 10 µM was 9.55%.
The figure for `CCn1cc(-c2n[nH]c(=O)n2-c2ccc(OC)c(OC)c2)c(C)n1` is -9.91%; for `CCc1cn[nH]c1C1CCCN(C(=O)c2cc(C#N)c(=O)[nH]c2C)C1` (stereo not given) it is -1.3%; for `Cc1cc(NCCS(C)(=O)=O)nc2cc3c(cc12)CCC3` it is 8.05%.
Regarding `NCC1CN(c2nc(-c3ccccc3)nc3c2CCNCC3)CCO1` (stereo not given), the cytotoxicity at 10 µM was -14.9%.
On to `CCNC(=O)[C@@H]1C[C@@H](NC(=O)Cc2ccccn2)CN1CCCSC`, for which the cytotoxicity at 10 µM was -6.72%.
In the case of `Cc1nc(CN2CCCC(NCc3ccc4ccccc4c3)C2)no1` (stereo not given), the cytotoxicity at 10 µM is -0.375%.
As for `CCc1noc(CNc2ccc(C(=O)N3CCCC3)cc2C)n1`, the figure is -8.25%; as for `Cc1ccc(-c2nc(C(=O)NCC3CCOC3)cs2)cc1` (stereo not given), -8.32%; as for `O=C(C1CCOC1)N1CCN(Cc2ccc3c(c2)CCO3)CC1` (stereo not given), 0.28%.
As for `OCCn1nccc1C1CCN(CCOc2ccccc2)CC1`, the cytotoxicity at 10 µM is -0.121%.
As for `O=C1COc2cc(C(=O)NS(=O)(=O)c3ccc(F)c(F)c3)ccc2N1`, the figure is -2.34%; as for `O=C(c1csc(-c2ncccn2)n1)N1CCCC1Cn1cccn1` (stereo not given), 0.533%; as for `CC(C)(C)C(=O)NCCC(=O)N1CCC(Nc2cccnn2)CC1`, -4.11%.
As for `O=C(c1ccc(N2CCOCC2)cc1)N1CCCC(n2ccnc2)C1` (stereo not given), the cytotoxicity at 10 µM is -6.78%.
For `COc1cc(/C=C/c2ncc(C(=O)O)s2)cc(Cl)c1OC`, the cytotoxicity at 10 µM was determined as 8.01%.
As for `Cc1cnc(C(=O)N2CCCC(n3cncn3)C2)cn1` (stereo not given), the figure is -2.97%.
The figure for `Cc1nc(C)n(CC2CCCN(CCOc3cccc(C#N)c3)C2)n1` (stereo not given) is -6.53%; for `O=C(c1cccc(OC2CCCC2)c1)N1CCCC(n2cncn2)C1` (stereo not given) it is -10.3%.
As for `Cc1ccc(-c2nc(CNCC3CN(C)CCO3)cs2)o1` (stereo not given), the figure is -9.16%.
As for `CN1CCC/C1=N\S(=O)(=O)c1ccc(NC(=O)c2ccc(F)cc2)cc1`, the cytotoxicity at 10 µM is -4.84%.
On to `CNC(=O)C1CN(c2ccc(F)cc2)CCN1` (stereo not given), for which the cytotoxicity at 10 µM came to 7.9%.
The figure for `CCn1nc(C)c(CN(CCCOC)Cc2ccccn2)c1C` is 5.23%; for `CCOC[C@H]1CC[C@H]2[C@H](CCN2C(=O)c2ccncc2F)O1` it is -6.96%.
With `Cc1nnc(N2CC[C@H](OCC3CC3)[C@@H](Cc3ccccc3)C2)s1`, the cytotoxicity at 10 µM came out at 5.25%.
For the compound `COc1ncccc1CN1C[C@H]2CCN(c3ccc(C)nn3)C[C@H]2C1`, the cytotoxicity at 10 µM worked out at 4.59%.
As for `Cn1cc(-c2ncc3c(c2C(=O)O)CCN(Cc2ccco2)C3)cn1`, the figure is 6.15%; as for `COCCN(C)C[C@@H]1CCC[C@@H]2CN(c3cc(OC)ncn3)C[C@@H]21`, 1.75%; as for `Cn1cc(C(=O)N2CC[C@@H]3[C@@H]2CCN3Cc2cccc(C#N)c2)cn1`, -71.3%.
Take `CCN(CC)c1ncnc2c1CCN(CC1CCOCC1)CC2`: the cytotoxicity at 10 µM is -81.5%.
As to `CCN1C[C@H]2[C@@H](C1)N(S(=O)(=O)c1ccccc1)CC[C@H]2OC`, the cytotoxicity at 10 µM was -75.3%.
As for `CN(C)C(=O)CN1C[C@H]2CC[C@@H](C1)N(Cc1ccccc1C#N)C2`, the figure is -0.898%.
As for `Cc1ccc(-c2cc(C3=NC(=CN4CCN(C)CC4)NO3)[nH]n2)cc1`, the figure is -10.5%.
